# MT stabilize HCS: stabilizes microtubules in HeLa cells; 200,000 compounds, 0.83% hits; HeLa tubulin immunostaining HCS, 24 h; share of cells brighter than vehicle mean+2SD; % tubulin-high responders, % at 10 µM; AID 2205;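 active = plate Z-score above 3 for both tubulin-high and condensed-nucleus cell shares, with cell loss under 80%, at 10 µM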;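 also: anti alpha tubulin signal scored within the nucleus-defined area of each cell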
# bCat nuc transl: modulators of beta-catenin nuclear translocation; HeLa beta-catenin nuclear translocation, immunofluorescence imaging; nuclear translocation activity, % at 5 µM; 190,000 compounds, 0.3% hits;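 active = nuclear translocation activity above 50% at 5 µM, with a well cell count of 50 or more; inconclusive = wells under 50 cells across six images, flagged as toxic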;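 also: per-cell ratio of nuclear to cytoplasmic median beta-catenin stain intensity; plate controls were DMSO negative control for no effect and GSK-3 inhibitor IX positive control for full effect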
#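 Test system: human HeLa cell line; Doses: 5 µM primary, 0.02–20 µM confirmation; Incubation: 24 h compound exposure, 37°C; Detection: beta-catenin immunofluorescence imaging with DAPI; Read-out: beta-catenin nuclear/cytoplasmic ratio, % activation.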
# Cl transport mod: modulators of human KCC2 chloride dependent transport | Q9H2X9 | KCC2 cells, thallium flux FluoZin-2 fluorescence | B-score of Tl+ flux slope (higher = more flux/activation; lower = inhibition) at 10 µM | 190,000 compounds, 2.2% hits | AID 1456;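 active = thallium flux slope and its plate-corrected score both differing from the plate sample mean at a set confidence after two filtering rounds, in either direction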;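 also: slope of fluorescence scaled to starting intensity during 10 to 20 s after thallium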
# DTT redox prof: compounds producing H2O2 with reducing agent – biochemical, NIH compound library profiling, artefact control for MLSCN library redox annotation, primary screen; DTT-dependent redox cycling H2O2, phenol red/HRP absorbance; 100% = 100 µM peroxide control, 0% = buffer; activation, % at 10 µM; 200,000 compounds, 0.03% hits; AID 878;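 active = activation of at least 50% relative to the plate's high and low controls in the primary single-dose screen; inactive = activation below 50%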;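 also: compound incubated with DTT at 0.8 mM final as the reducing agent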
# ROMK primary: modulators of human ROMK potassium channel | P48048 | Tet-inducible ROMK, thallium flux fluorescence; actives lie on both sides | B-score at 10 µM | 130,000 compounds, 2% hits | AID 1918;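 active = signal ratio slope over the read window, or its plate-corrected B-score, at least 3 SD from the plate mean, either direction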;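 also: B-score of the F/F0 ratio slope over 7 to 12 s after thallium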
# Target sequence (P48048 whole entry, looked up): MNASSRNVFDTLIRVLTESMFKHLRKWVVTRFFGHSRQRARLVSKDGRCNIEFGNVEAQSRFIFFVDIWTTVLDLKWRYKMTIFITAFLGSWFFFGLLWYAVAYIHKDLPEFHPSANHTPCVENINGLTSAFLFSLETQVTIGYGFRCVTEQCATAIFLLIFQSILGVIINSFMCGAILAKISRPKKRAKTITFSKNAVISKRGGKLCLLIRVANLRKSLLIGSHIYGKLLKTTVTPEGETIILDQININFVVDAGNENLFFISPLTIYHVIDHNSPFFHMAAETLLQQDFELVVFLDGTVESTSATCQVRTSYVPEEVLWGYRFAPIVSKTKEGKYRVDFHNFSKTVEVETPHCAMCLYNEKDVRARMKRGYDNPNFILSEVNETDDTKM
# KCC2 secondary: KCC2 (human) modulation, secondary assay; shares compounds with Cl transport mod; HEK293-KCC2, thallium flux, FluoZin2 fluorescence; hits give high values; normalised thallium flux (F/F0 slope) at 10 µM; 3,700 compounds, 15% hits;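 active = thallium flux slope above the same plate's solvent-only control mean plus 3 SD; inconclusive = the two replicate wells disagree; inactive = no significant difference from solvent-only control wells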
# KCC2 bumet counter: thallium flux persisting under bumetanide in KCC2 cells, counter-screen secondary assay. 3,700 compounds, 49% hits. shares compounds with Cl transport mod. HEK293-KCC2 + bumetanide/ouabain, thallium flux FluoZin2; hits give high values. normalized thallium flux at 10 µM;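 active = thallium entry rate above the same plate's blocked-transporter control wells by more than 3 SD; inconclusive = the two repeat wells disagree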;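 also: raw slope of fluorescence over initial fluorescence between 10 and 20 s after thallium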
# KCC2 secondary2: KCC2 (human) modulation, second secondary assay; shares compounds with Cl transport mod; HEK293-KCC2, thallium flux FluoZin2 fluorescence; actives lie on both sides; F/F0 rise rate, 10–20 s post-thallium; normalized thallium flux at 10 µM; 3,700 compounds, 23% hits; AID 1715;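 active = thallium flux slope more than 3 SD above or below the plate's solvent-only control mean, mostly below; inconclusive = the two repeat wells disagreed; inactive = no significant shift from solvent-only controls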;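 also: raw slope with 0.1% DMSO as baseline and bumetanide as block control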
# HEK293 Tl flux: acts in parental HEK cells, KCC2 counter-screen | thallium flux rate (normalised fluorescence) at 10 µM | HEK293 parental cells, thallium flux FluoZin2, ouabain; baseline-ratio fluorescence slope, 10–20 s after thallium | 3,700 compounds, 46% hits | shares compounds with Cl transport mod;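 active = thallium flux rate significantly above the same plate's solvent-only control wells, beyond their mean plus 3 SD; inconclusive = the two replicate wells gave conflicting results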
# KCC2 ouabain: confirmation of human KCC2 modulators with ouabain; shares compounds with Cl transport mod; HEK293-KCC2, thallium flux FluoZin2 fluorescence; bidirectional: low = inhibitor, high = activator; raw Tl+ flux slope (below DMSO = inhibition, above = activation) at 10 µM; 3,700 compounds, 48% hits;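 active = thallium flux slope beyond 3 SD from same-plate DMSO control mean in most replicates, usually higher, sometimes lower; inconclusive = repeat tests gave conflicting results; inactive = no significant difference from controls in most replicates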;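 also: slope of initial-normalized fluorescence between seconds 10 and 20 after thallium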
# HEK293 Tl flux2: parental HEK flux effect, counter-screen 2; shares compounds with Cl transport mod; HEK293 parental, thallium flux FluoZin-2 fluorescence slope; thallium flux slope at 10 µM; 3,700 compounds, 33% hits;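 active = thallium flux slope above the same plate's solvent-control mean plus 3 SD in both duplicate wells; inconclusive = duplicate wells that disagreed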;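 also: run without ouabain in cells lacking the KCC2 cotransporter; slope of fluorescence scaled to its starting value between 10 and 20 s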
# * marks the source's active call; other numbers are inactive results; ? = inconclusive; . = not tested or not shown. An excerpt weighted towards active compounds, which were near 3.7% of everything screened.
SMILES,MT stabilize HCS,bCat nuc transl,Cl transport mod,DTT redox prof,ROMK primary,KCC2 secondary,KCC2 bumet counter,KCC2 secondary2,HEK293 Tl flux,KCC2 ouabain,HEK293 Tl flux2
O=c1c2ccccc2n2c(-c3cccc(Cl)c3)nnc2n1Cc1ccccc1,2.9,-2.0,-0.377,0.9,.,.,.,.,.,.,.
O=C(CSc1ccc(-c2ccc(F)cc2)nn1)N1CCCCC1,6.0,-4.0,-5.29*,0.8,0.629,0.00631,0.005,0.026,0.00753,0.0144*,0.0104
Cc1nc(SCC(O)CCl)c([N+](=O)[O-])[nH]1 (configuration not stated),4.4,5.8,0.00958,3.5,1.01,.,.,.,.,.,.
CN(C)C(=S)NC(=O)C12CC3CC(C)(CC(C)(C3)C1)C2,.,1.4,16.8*,.,.,?,0.0386*,0.0338,0.0161*,0.0251*,0.0197*
Cc1nc(C(=O)NNC(=O)c2ccc(C(F)(F)F)cc2)cs1,.,-0.9,5.09*,.,0.735,0.0092,0.0199*,0.029,0.0104*,?,?
CN1C/C(=C\c2ccc(N3CCOCC3)cc2)C(=O)/C(=C/c2ccc(N3CCOCC3)cc2)C1,12.2,0.1,-9.18*,0.1,.,0.00277*,-0.000702*,0.0169*,0.00558*,0.00754*,?
CCCn1c(=S)[nH]c2cc(OC)c(OC)cc2c1=O,1.4,-0.3,10.5*,-0.7,-0.726,0.0134*,0.0215*,0.0335,?,?,?
Cc1ccc(NC(=S)N/N=C/c2ccc([N+](=O)[O-])s2)cc1,2.3,-2.6,14.8*,1.6,0.739,0.0138*,0.0467*,0.0351,?,0.0411*,0.0197*
S=C(NCCc1ccccc1)NCc1cccs1,1.3,.,-4.44*,.,.,0.0186,0.00448,0.0253*,0.00702,0.014,0.00986
O=C(CCCn1c(=O)oc2ccccc21)N1CCc2ccccc2C1,6.3,-3.9,.,-2.9,0.0265,0.00822,0.00611,0.0321,0.00702,0.0181*,0.0102
CCNC(=S)N=Nc1c(O)[nH]c2ccc(C(C)C)cc12,3.2,-4.6,10.3*,-0.3,-1.46,?,0.0209*,0.0338,0.0222*,0.026*,0.0161*
CSc1nnc2c3cc(F)ccc3n(Cc3ccccc3)c2n1,.,-4.5,.,.,.,.,.,.,.,.,.
S=C(NCCc1ccccc1)NC1CCCCCC1,1.7,1.0,-4.2*,2.2,.,0.00584*,?,0.0291,0.00645,?,0.0106
CCCn1nnnc1NC(=O)COc1ccc(Br)cc1,2.5,-1.4,0.83,-2.5,0.421,.,.,.,.,.,.
O=C1c2ccccc2C(=O)N1Cc1cccnc1,2.1,-0.8,-5.35*,0.4,-0.0247,0.00841,0.00583,0.0306,0.00717,0.021,?
CSc1nc2sc3c(c2c(=O)[nH]1)CCC3,1.3,.,0,0.1,-0.52,.,.,.,.,.,.
O=C(CCn1cccc(C(F)(F)F)c1=O)Nc1cccc(C(F)(F)F)c1,.,-0.5,0.129,.,0.0161,.,.,.,.,.,.
CCC(=O)NC(=S)Nc1ccc(Cl)cn1,2.2,-1.6,0.77,-3.0,.,.,.,.,.,.,.
COc1ccc(NC(=O)O/N=C/c2ccncc2)cc1,2.1,-1.3,1.63,-0.1,0.15,.,.,.,.,.,.
